The record followed here is ChEMBL document CHEMBL1127855, “Antitumor agents. 144. New gamma-lactone ring-modified arylamino etoposide analogs as inhibitors of human DNA topoisomerase II” (1994).

Each structure is given as a SMILES string.

Assay [1] addresses DNA topoisomerase II (Homo sapiens) (UniProt P11388+Q02880). The assay is described as follows: Inhibition of human DNA topoisomerase II activity. It counts as protein assay. Put shortly:
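Each compound was tested in triplicate at 5, 10, 25, 50 and 100 µM. ID50 was set from the degree of inhibition seen at these concentrations.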

Assay [2] relates to Nucleic Acid. Kind of assay: Percent of cellular protein-DNA complex formation at concentration of 20 uM. It counts as functional. The conditions noted are these: Homo sapiens.
Assay [3] relates to KB. Kind of assay: Cytotoxicity against KB-ATCC cell lines after a 3-day incubation. The conditions noted are these: Homo sapiens, 72 h, read-out: ID50 (the source's name). Type of assay: functional. Summed up:
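KB-ATCC cells were incubated with compound for 3 days. The read-out was cell number, and ID50 was taken as the concentration giving a 50% reduction.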

In turn, `COc1cc([C@@H]2c3cc4c(cc3[C@@H](Nc3ccc(F)cc3)[C@H]3CO[C@@H](OC)[C@H]23)OCO4)cc(OC)c1O` had an ID50 in assay [1] above 100 µM. Further, in assay [2], the Complex formation stood at 66%. Also, the IC50 in assay [3] came to 5.5 µM.
For `COc1cc([C@@H]2c3cc4c(cc3[C@@H](Nc3ccc(F)cc3)[C@H]3CO[C@@H](O)[C@H]23)OCO4)cc(OC)c1O`, in that order: 50 µM, 87% and 2.2 µM.
Molecule `COc1cc([C@@H]2c3cc4c(cc3[C@@H](Nc3ccccc3)[C@H]3COC[C@H]23)OCO4)cc(OC)c1O` showed an ID50 in assay [1] of 50 µM. Besides, the Complex formation in assay [2] is 139%. The IC50 in assay [3] was found to be 2.6 µM.
For `COc1cc([C@@H]2c3cc4c(cc3[C@@H](Nc3ccccc3)[C@H]3CO[C@@H](OC)[C@H]23)OCO4)cc(OC)c1O`, in that order: 100 µM, 96% and 5.5 µM.
Regarding `COc1cc([C@@H]2c3cc4c(cc3[C@@H](Nc3ccc(F)cc3)[C@H]3COC(=O)[C@H]23)OCO4)cc(OC)c1O`, the Complex formation in assay [2] is 213%. Also, the IC50 in assay [3] stood at 0.24 µM.
The molecule `COc1cc([C@@H]2c3cc4c(cc3[C@@H](O[C@@H]3O[C@@H]5CO[C@@H](C)O[C@H]5[C@H](O)[C@H]3O)[C@H]3COC(=O)[C@H]23)OCO4)cc(OC)c1O` [ETOPOSIDE] gave a Complex formation in assay [2] of 100%. Besides, the IC50 in assay [3] was 0.2 µM.
Take `COc1cc([C@@H]2c3cc4c(cc3[C@@H](Nc3ccc(F)cc3)[C@H]3COC[C@H]23)OCO4)cc(OC)c1O`: in assay [1], the ID50 is 50 µM. The same molecule had a Complex formation in assay [2] of 125%. In addition, the IC50 in assay [3] worked out at 4.1 µM.
